Active and inactive are the calls of the source. The calls are words filed in the database; no cut-off is given here.
Columns and labels:
[1] = Tmax in CD1 mouse at 5 mg/kg, iv and 15 mg/kg, po; assay type: ADME, organism-based; conditions: in vivo
Outline: (§1)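 Single dose to male CD-1 mice, either iv at 5 mg/kg or oral at 15 mg/kg. Plasma pharmacokinetic parameters were calculated from these dosings.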

[2] = test system: HCT-116; assay: Cell cycle arrest in human HCT116 cells assessed as decrease in G2/M phase cells at 0.3 uM after 24 hrs by flow cytometry; assay type: functional, cell-based
Outline: (§2)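 HCT-116 cells treated for 24 h at several concentrations. Harvested, fixed in 70% ethanol at -20 °C, RNase treated (1 mg/mL), stained with propidium iodide. DNA content measured by flow cytometry to give phase distribution, including the subG1 population.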

[3] = Elimination half life in CD1 mouse at 5 mg/kg, iv and 15 mg/kg, po; assay type: ADME, organism-based; conditions: in vivo, read-out: beta t1/2 (converted); outline: as §1
[4] = test system: HCT-116; assay: Cell cycle arrest in human HCT116 cells assessed as accumulation at subG1 phase after 24 hrs by flow cytometry; assay type: functional, cell-based; outline: as §2
[5] = target: T1, Histone deacetylase 8 (Homo sapiens, UniProt Q9BY41); assay: Inhibition of HDAC8 using carboxyfluorescein-labeled peptide as substrate after 17 hrs by fluorescence assay
T1 sequence (Q9BY41 whole entry): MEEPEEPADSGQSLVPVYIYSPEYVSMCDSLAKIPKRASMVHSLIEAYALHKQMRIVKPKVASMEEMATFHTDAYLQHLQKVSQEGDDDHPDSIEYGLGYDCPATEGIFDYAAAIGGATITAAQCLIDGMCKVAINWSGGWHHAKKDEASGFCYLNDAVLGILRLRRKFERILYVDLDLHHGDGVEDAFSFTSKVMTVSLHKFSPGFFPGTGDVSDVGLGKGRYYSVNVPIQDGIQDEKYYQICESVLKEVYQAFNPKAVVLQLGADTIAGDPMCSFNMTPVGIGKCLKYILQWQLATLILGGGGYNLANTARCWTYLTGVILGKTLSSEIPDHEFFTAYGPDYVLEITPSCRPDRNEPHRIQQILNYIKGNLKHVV
Outline: (§3)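 Purified HDAC isoforms incubated with compound and 1 μM carboxyfluorescein-labelled peptide for 17 h at 25 °C. Reaction stopped with HEPES/0.08% SDS. Substrate and product separated electrophoretically and read by fluorescence. Run in duplicate. IC50 from 12-point curves by nonlinear regression.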

[6] = target: Histone deacetylase 3 (Homo sapiens, UniProt O15379); assay: Inhibition of HDAC3 using carboxyfluorescein-labeled peptide as substrate after 17 hrs by fluorescence assay; outline: as §3
[7] = target: Histone deacetylase 4 (Homo sapiens, UniProt P56524); assay: Inhibition of HDAC4 using carboxyfluorescein-labeled peptide as substrate after 17 hrs by fluorescence assay
Outline: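 Stopped with HEPES/0.08% SDS. Substrate and product separated electrophoretically, read by green fluorescence. Duplicates. IC50 from 12-point concentration-response curves by nonlinear regression. Run by contract lab.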

[8] = Oral bioavailability in CD1 mouse at 15 mg/kg; assay type: ADME, organism-based; conditions: in vivo; outline: as §1
[9] = test system: HCT-116; assay: Cell cycle arrest in human HCT116 cells assessed as decrease in S phase cells at 0.3 uM after 24 hrs by flow cytometry; assay type: functional, cell-based; outline: as §2
[10] = test system: K562; assay: Antiproliferative activity against human K562 cells after 72 hrs by CellTiter-Glo luminescent cell viability assay; assay type: functional, cell-based; conditions: K562, 72 h
Outline: (§4)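 Cells in exponential growth exposed to a range of inhibitor concentrations for 72 h. CellTiter-Glo reagent added, mixed 2 min to lyse cells, luminescence read 10 min later. IC50 derived from the concentration–response. Replicates n ≥ 2, mean shown.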

[11] = test system: HCT-116; assay: Antiproliferative activity against human HCT116 cells after 72 hrs by CellTiter-Glo luminescent cell viability assay; assay type: functional, cell-based; conditions: HCT-116, 72 h; outline: as §4
[12] = Cmax in CD1 mouse at 5 mg/kg, iv; assay type: ADME, organism-based; parameters: dose 5 mg/kg, route intravenous; conditions: in vivo; outline: as §1
[13] = test system: HCT-116; assay: Antitumor activity against human HCT116 cells xenografted in po dosed CD1 nude mouse assessed as reduced tumor volume administered for 5 days/week for 17 days; assay type: functional, organism-based
Outline: (§5)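 Female CD-1 nude mice bearing subcutaneous flank HCT-116 tumours (5 × 10⁶ cells injected). Dosing began at about 100 mm³ tumour volume. Given orally at 35–150 mg/kg in water with 5% DMSO and 9.5% encapsin, 5 days/week for 17 days. Tumour volume tracked against vehicle controls. T/C = mean relative tumour volume treated / control.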

[14] = test system: HCT-116; assay: Antitumor activity against human HCT116 cells xenografted in CD1 nude mouse assessed as reduced tumor volume 150 mg/kg, po administered for 5 days/week for 17 days; assay type: functional; outline: as §5
[15] = target: Histone deacetylase (Homo sapiens) (UniProt Q13547+O15379+Q9UBN7+Q92769+Q9UQL6+Q8WUI4+Q9BY41+Q96DB2+P56524+Q9UKV0+Q969S8); conditions: HCT-116, 100 uM
[16] = Cmax in CD1 mouse at 15 mg/kg, po; assay type: ADME, organism-based; parameters: dose 15 mg/kg, route oral; conditions: in vivo; outline: as §1
[17] = Volume of distribution at steady state in CD1 mouse at 5 mg/kg, iv and 15 mg/kg, po; assay type: ADME, organism-based; conditions: in vivo, read-out: Vdss; outline: as §1
[18] = test system: HCT-116; assay: Cell cycle arrest in human HCT116 cells assessed as accumulation at G2M phase at 1 to 3 uM after 24 hrs by flow cytometry; assay type: functional, cell-based; outline: as §2
[19] = AUC (0 to infinity) in CD1 mouse at 5 mg/kg, iv; assay type: ADME, organism-based; parameters: time infinity, dose 5 mg/kg, route intravenous; conditions: plasma; outline: as §1

Sequence of Histone deacetylase 4 (P56524 whole entry): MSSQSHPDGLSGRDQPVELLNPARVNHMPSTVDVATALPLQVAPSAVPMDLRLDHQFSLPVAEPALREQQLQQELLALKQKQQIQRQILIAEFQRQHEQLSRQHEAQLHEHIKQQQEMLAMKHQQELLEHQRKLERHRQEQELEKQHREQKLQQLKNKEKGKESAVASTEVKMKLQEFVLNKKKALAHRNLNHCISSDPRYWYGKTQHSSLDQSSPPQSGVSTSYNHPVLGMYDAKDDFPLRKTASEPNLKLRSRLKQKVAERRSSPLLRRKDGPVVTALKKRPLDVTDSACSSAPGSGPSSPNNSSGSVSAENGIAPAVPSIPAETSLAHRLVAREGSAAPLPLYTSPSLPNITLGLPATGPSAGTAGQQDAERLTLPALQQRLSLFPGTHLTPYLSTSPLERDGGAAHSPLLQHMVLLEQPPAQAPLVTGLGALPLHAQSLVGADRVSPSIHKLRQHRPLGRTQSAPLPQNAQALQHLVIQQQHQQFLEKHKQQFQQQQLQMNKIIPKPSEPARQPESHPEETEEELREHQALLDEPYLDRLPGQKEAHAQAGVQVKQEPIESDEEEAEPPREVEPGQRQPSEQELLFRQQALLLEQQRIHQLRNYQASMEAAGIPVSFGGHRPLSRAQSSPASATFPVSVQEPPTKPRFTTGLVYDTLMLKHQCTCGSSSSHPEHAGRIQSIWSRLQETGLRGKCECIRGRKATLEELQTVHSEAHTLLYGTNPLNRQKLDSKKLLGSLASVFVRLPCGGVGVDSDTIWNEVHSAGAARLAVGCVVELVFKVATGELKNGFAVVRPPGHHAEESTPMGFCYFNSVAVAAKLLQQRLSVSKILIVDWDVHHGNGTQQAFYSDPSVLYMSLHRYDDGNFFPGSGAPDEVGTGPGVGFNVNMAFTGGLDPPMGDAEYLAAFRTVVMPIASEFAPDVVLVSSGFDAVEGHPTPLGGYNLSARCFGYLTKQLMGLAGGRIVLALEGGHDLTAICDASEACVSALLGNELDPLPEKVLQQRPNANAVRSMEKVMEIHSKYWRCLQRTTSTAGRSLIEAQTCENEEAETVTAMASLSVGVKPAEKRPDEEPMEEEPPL
Sequence of Histone deacetylase 3 (O15379 whole entry): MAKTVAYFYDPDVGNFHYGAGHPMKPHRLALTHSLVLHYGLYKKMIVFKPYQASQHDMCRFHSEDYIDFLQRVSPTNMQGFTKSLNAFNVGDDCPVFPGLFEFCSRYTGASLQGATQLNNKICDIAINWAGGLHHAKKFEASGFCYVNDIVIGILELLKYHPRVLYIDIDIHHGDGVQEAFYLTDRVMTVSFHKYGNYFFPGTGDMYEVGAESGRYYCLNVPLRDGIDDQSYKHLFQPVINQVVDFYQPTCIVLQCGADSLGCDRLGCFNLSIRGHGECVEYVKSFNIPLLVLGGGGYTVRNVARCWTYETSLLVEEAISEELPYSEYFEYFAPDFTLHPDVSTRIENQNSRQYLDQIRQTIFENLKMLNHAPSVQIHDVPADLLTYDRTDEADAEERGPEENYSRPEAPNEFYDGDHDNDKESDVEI

With `O=C(/C=C/c1ccc2c(c1)C(=O)CC1(CCN(Cc3ccccc3)CC1)O2)NO` the Tmax [1] was 0.25 h, the Activity [2] was “Active” and the half-life [3] was 8.4 h. The Activity [4] was “Dose-dependent effect”, the IC50 [5] was 1760 nM and the IC50 [6] was 9.4 nM. For the same compound, the IC50 [7] was 127 nM, the bioavailability [8] was 31.5% and the Activity [9] was “Active”. The IC50 [10] was 399 nM, the IC50 [11] was 477 nM and the Cmax [12] was 12.5 µM. The Activity [13] was “Dose-dependent effect”, the T/C [14] was 0.3 and the inhibition [15] was “Active”. For the same compound, the Cmax [16] was 0.823 µM, the Vd [17] was 8.9 L/kg and the Activity [18] was “Active”. The AUC(0-inf) [19] was 847 ng·h/mL.
